Reference: ChEMBL document CHEMBL1938298, “Synthesis and characterization of [¹²⁵I]2-iodo N-[(S)-{(S)-1-methylpiperidin-2-yl}(phenyl)methyl]3-trifluoromethyl-benzamide as novel imaging probe for glycine transporter 1” (Bioorg Med Chem, 2011)
Activity calls are given as the source filed them. No cut-off for these calls is given here.

Columns and labels:
[1] = test system: Intestine; test: Drug uptake in ddY mouse intestine at 11.1 kBq, iv after 0.5 min by gamma counting; assay type: ADME, organism-based; conditions: in vivo
How it was run: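 Male ddY mice (6 weeks, 30–35 g) received about 11.1 kBq [125I]tracer in 0.1 mL i.v. via tail vein. Killed at set times, organs dissected and weighed, radioactivity gamma counted. Reported as % injected dose/g tissue, mean ± SD, n = 5–6.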

[2] = test system: Spleen; test: Drug uptake in ddY mouse spleen at 11.1 kBq, iv after 5 min by gamma counting; assay type: ADME, organism-based; conditions: in vivo
How it was run: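 Male ddY mice (6 weeks, 30–35 g) were given about 11.1 kBq of [125I]tracer in 0.1 mL i.v. via the tail vein. At each time point the animals were killed and organs dissected, weighed and gamma-counted. Uptake is expressed as % injected dose per gram of tissue, mean ± SD, n = 5–6.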

[3] = test system: Mus musculus; test: In vivo binding affinity to GlyT1 in ddY mouse brain medullary region at 33.3 kBq, iv after 30 mins in presence of nonradioactive compound 2 mg/kg, iv administered 15 mins prior to compound administration relative to control; assay type: functional, Medulla of organ
[4] = test system: Mus musculus; test: In vivo binding affinity to GlyT1 in ddY mouse brain thalamus at 33.3 kBq, iv after 30 mins in presence of N-Me-SSR504734 2 mg/kg, iv administered 15 mins prior to compound administration relative to control; assay type: functional
[5] = test system: Nucleic Acid; test: Ratio of drug level in brain to blood in ddY mouse at 11.1 kBq, iv after 60 min by gamma counting; assay type: ADME, organism-based; conditions: 1 h
[6] = Lipophilicity, log D of the compound at pH 7.4; assay type: physicochemical; conditions: buffer
[7] = biological target: T1, Sodium- and chloride-dependent glycine transporter 1 (Rattus norvegicus) (UniProt P28572); test: Binding affinity to GlyT1 in rat brain thalamus at 0.03 to 0.04 nM preincubated for 20 mins in binding buffer before compound addition measured after 30 mins by autoradiography in presence of GlyT1 inhibitor N-Me-SSR504734 relative to control; assay type: tissue-based; conditions: tested as the 125I-labelled form
T1 sequence (whole entry): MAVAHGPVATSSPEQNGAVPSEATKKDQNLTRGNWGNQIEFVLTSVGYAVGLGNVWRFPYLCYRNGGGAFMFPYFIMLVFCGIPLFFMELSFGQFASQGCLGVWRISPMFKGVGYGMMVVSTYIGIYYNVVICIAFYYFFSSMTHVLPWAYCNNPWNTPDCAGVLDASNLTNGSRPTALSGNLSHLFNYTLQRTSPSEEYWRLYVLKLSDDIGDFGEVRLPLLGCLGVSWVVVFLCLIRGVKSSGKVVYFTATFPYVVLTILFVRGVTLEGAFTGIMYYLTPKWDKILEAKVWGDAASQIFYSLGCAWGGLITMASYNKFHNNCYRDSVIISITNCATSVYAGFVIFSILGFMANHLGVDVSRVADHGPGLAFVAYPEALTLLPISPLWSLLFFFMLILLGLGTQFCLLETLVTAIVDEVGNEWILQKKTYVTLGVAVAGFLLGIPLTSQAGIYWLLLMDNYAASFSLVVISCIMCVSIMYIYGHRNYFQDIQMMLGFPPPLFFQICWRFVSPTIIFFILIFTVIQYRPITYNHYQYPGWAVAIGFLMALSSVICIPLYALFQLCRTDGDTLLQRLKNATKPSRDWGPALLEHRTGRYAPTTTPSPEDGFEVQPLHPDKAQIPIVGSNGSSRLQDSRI

[8] = biological target: T1, Sodium- and chloride-dependent glycine transporter 1 (Rattus norvegicus); test: Binding affinity to GlyT1 in rat brain thalamus at 0.03 to 0.04 nM preincubated for 20 mins in binding buffer before compound addition measured after 30 mins by autoradiography in presence of 0.01 mM GlyT1 inhibitor ALX5407 relative to control; assay type: tissue-based; conditions: tested as the 125I-labelled form
[9] = biological target: T1, Sodium- and chloride-dependent glycine transporter 1 (Rattus norvegicus); test: Binding affinity to GlyT1 in rat brain hippocampus at 0.03 to 0.04 nM preincubated for 20 mins in binding buffer before compound addition measured after 30 mins by autoradiography in presence of 0.01 mM GlyT2 inhibitor ORG25543 relative to control; assay type: tissue-based; conditions: tested as the 125I-labelled form
How it was run: (§1)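 Rat brain sagittal sections (20 µm) preincubated 20 min at 25 °C in Tris-HCl buffer pH 7.5 (NaCl, KCl, MgCl2, CaCl2), then 30 min at 25 °C with [125I] tracer (100 kBq, 0.03–0.04 nM) plus competitor (10 µM; glycine 1 or 10 mM). Cold washes, imaging plate 3 days, ROI PSL minus background per mm². % control from ≥triplicate slices, three rats.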

[10] = biological target: T1, Sodium- and chloride-dependent glycine transporter 1 (Rattus norvegicus); test: Binding affinity to GlyT1 in rat brain thalamus at 0.03 to 0.04 nM preincubated for 20 mins in binding buffer before compound addition measured after 30 mins by autoradiography relative to control; assay type: tissue-based; conditions: tested as the 125I-labelled form
[11] = biological target: T1, Sodium- and chloride-dependent glycine transporter 1 (Rattus norvegicus); test: Binding affinity to GlyT1 in rat brain midbrain at 0.03 to 0.04 nM preincubated for 20 mins in binding buffer before compound addition measured after 30 mins by autoradiography in presence of 0.01 mM GlyT1 inhibitor ALX5407 relative to control; assay type: tissue-based; conditions: tested as the 125I-labelled form; how it was run: as §1
[12] = biological target: T2, Sodium- and chloride-dependent glycine transporter 1 (Homo sapiens, UniProt P48067); test: Inhibition of GlyT1 in human JAR cells assessed as inhibition of [3H]glycine uptake preincubated for 1 mins measured after 2 hrs by liquid scintillation counting; assay type: cell-based
T2 sequence (P48067 whole entry): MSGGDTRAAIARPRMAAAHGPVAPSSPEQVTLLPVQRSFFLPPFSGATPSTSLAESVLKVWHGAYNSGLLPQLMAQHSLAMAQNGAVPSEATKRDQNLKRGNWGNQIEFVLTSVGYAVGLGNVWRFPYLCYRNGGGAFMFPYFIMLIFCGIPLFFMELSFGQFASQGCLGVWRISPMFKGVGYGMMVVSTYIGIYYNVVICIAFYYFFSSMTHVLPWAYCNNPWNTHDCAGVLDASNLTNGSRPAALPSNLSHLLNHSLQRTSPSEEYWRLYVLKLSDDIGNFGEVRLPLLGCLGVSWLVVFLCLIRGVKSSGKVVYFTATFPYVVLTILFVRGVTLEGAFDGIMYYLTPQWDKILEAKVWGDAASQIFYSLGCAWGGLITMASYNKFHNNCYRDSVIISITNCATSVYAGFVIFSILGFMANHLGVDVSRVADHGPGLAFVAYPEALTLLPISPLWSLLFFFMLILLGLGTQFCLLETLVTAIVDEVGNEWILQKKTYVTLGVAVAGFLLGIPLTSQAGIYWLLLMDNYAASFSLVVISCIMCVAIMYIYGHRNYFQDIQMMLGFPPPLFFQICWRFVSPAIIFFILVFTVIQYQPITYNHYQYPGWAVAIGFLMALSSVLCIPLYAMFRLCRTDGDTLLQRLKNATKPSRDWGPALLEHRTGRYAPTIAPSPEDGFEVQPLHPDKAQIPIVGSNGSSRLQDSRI
How it was run: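 [3H]glycine (final 10 µM) was added for 2 h at room temperature; nonspecific uptake was defined with 10 mM glycine. Cells were lysed in NaOH and counted by liquid scintillation. IC50 values are from at least three measurements, mean ± SEM.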

Row | Drug uptake [1] | Drug uptake [2] | Ratio [5] | logD [6] | Activity [7] | Activity [8] | Activity [9] | Activity [10] | Activity [11] | IC50 [12] | Compound | Activity [3] | Activity [4]
1 | 0.81 % ID/g | 5.11 % ID/g | 2.32 | 2.86 | – | – | – | – | – | – | CN1CCCC[C@H]1[C@@H](NC(=O)c1cccc(C(F)(F)F)c1[125I])c1ccccc1 | 53% | 56%
2 | – | – | – | – | 25.1% | 33.2% | 105% | Active | 36.2% | 2.35 nM | CN1CCCC[C@H]1[C@@H](NC(=O)c1cccc(C(F)(F)F)c1I)c1ccccc1 | – | –
